Screening data (PubChem BioAssay)
5-HT1A blocker: antagonists of human 5-HT1a serotonin receptor | inhibition, % at 10 µM | hit rate 0.68% among 62,000 | P08908 | CHO 5-HT1a Ga15 NFAT-bla reporter, antagonist mode;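 active means inhibition above the mean of all tested compounds plus 3 SD, cut at about 43% in these data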;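 further: receptor stimulated by 5-CT agonist at 100 nM near EC80; beta-lactamase reporter measured by ratiometric fluorescence of a cleavable substrate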
S1P3 agonist: activates the human S1P3 receptor; hit rate 0.1% among 60,000; S1P3 NFAT-BLA reporter cells, agonism, FRET ratio; relative to 1 µM S1P, basal subtracted; activation, % at 4.5 µM; AID 373; Q99500;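 active means activation above the screen-wide mean plus 3 SD, cut at about 4.5% in these data, passing the limit was not always enough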
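Benchmarks: high control 1 µM S1P / System: stable CHO line with human S1P3, Gα16, NFAT-BLA reporter / Dosing: single compound concentration, 4.5 µM final / Timing: 4 h compound at 37 °C, 2 h substrate at RT / Measured by: FRET β-lactamase substrate fluorescence, excitation 405 nm, 460/535 nm emission ratio, background-subtracted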
HTR1E antagonist: blocks the human 5-HT1E serotonin receptor; P28566; CHO 5-HT1E Ga15 NFAT-bla reporter, FRET, antagonist; inhibition, % at 6 µM; hit rate 0.99% among 65,000;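 active means inhibition above a set limit, the mean inhibition across every tested compound plus 3 SD, cut at about 29% in these data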;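 further: signal is the 460 over 535 nm emission ratio of beta-lactamase substrate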
Target sequence (P28566 whole entry, looked up): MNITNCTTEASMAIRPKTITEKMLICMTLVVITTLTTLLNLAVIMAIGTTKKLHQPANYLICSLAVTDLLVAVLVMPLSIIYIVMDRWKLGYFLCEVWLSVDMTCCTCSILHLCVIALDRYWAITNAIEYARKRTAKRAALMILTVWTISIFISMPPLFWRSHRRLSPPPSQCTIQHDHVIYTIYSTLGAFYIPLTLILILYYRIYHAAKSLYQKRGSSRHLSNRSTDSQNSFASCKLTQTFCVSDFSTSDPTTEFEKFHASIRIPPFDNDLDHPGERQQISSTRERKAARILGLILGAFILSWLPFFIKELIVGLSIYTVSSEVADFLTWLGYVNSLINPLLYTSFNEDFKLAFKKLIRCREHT
5HT1E ag: activates the human 5-HT1E serotonin receptor. P28566. CHO 5-HT1E Ga15 NFAT-bla reporter, FRET; 0% DMSO wells, 100% control agonist wells. activation, % at 6 µM. hit rate 0.69% among 65,000. AID 574;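 active means activation above a set limit, the screen-wide mean activation plus 3 SD, cut at about 8.5% in these data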
5HT1a ag: 5-HT1a (human) receptor agonism | activation, % at 10 µM | P08908 | CHO 5-HT1a Ga15 NFAT-bla reporter, FRET ratio; 0% basal, 100% maximal reference agonist | hit rate 0.56% among 65,000;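 active means activation above the screen-wide mean activation plus 3 SD, cut at about 19% in these data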
S1P1 ag-PAM: S1P1 (human) agonism or agonism potentiation | P21453 | S1P1 CRE-bla cells, forskolin, beta-lactamase FRET, potentiator mode; S1P1 agonist co-added at EC20, 2 nM; 100% = saturating reference agonist, 0% = basal | activation, % at 9.5 µM | hit rate 0.57% among 56,000 | AID 449;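 active means activation above a cutoff set at the mean activation of all tested compounds plus 3 SD, cut at about 54% in these data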;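 further: forskolin at 4 µM as EC80 and the EC20 agonist is SEW2871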
A number is an active result; n = inactive; x = not tested or not shown. In the library only some 3% were active in any assay of this set; here they are far more common.

SMILES	5-HT1A blocker	S1P3 agonist	HTR1E antagonist	5HT1E ag	5HT1a ag	S1P1 ag-PAM
O=C(Nc1cccc(O)c1)c1cc(S(=O)(=O)N2CCCC2)ccc1Cl	n	x	n	n	n	x
CN(C)C(=O)CSc1cccc2cccnc12	n	n	39	n	n	n
CCOC(=O)CN(C(=O)CSc1nnc(COc2ccc(OC)cc2)n1C)c1ccccc1	n	n	n	n	n	n
S=C(Nc1ccccn1)c1ccccn1	n	n	33.1	n	n	n
Brc1cccc(-c2nnc(SCc3nc4ccccc4[nH]3)o2)c1	n	n	28.6	n	n	n
COc1cccc2sc(Nc3nnc(-c4ccccc4Cl)o3)nc12	64.0	n	n	n	n	n
CCOC(=O)C1CCN(c2ncnc3c2cnn3-c2ccc(Cl)cc2)CC1	x	n	n	n	n	n
O=C(CCNS(=O)(=O)c1cccs1)NCc1ccco1	n	x	n	n	n	x
O=C(O)c1ccc(Cn2cc(Cl)cn2)cc1	n	n	n	n	n	n
CC(C)c1cc(C(F)(F)F)n2nc(C(=O)Nc3ccc4c(c3)OCO4)cc2n1	n	n	n	n	n	102
c1ccc(N2CCN(c3ncnc4c3oc3ccccc34)CC2)cc1	n	n	n	n	n	61
O=C(c1ccccc1)c1ccc(OCC(O)CN2CCCCC2)cc1 (configuration not stated)	n	n	n	n	n	x
Cc1oc(-c2ccc(Cl)cc2)nc1CN1CCCC(C(=O)NCCCN2CCOCC2)C1 (configuration not stated)	n	n	n	23	n	n
COc1ccc(C2CC(C(F)(F)F)n3nc(C(=O)NCCN4CCOCC4)cc3N2)cc1 (configuration not stated)	n	n	n	n	36	n
COc1cccc(OC)c1C(=O)N1CCN(Cc2ccccc2C)CC1	n	n	n	n	n	n
O=C(Cc1ccccc1)Nc1ccc(NC(=O)c2ccco2)nc1	n	n	n	n	n	n
COCCn1c(N)c(C(=O)NCc2cccs2)c2nc3ccccc3nc21	n	n	n	n	n	n
Cc1ccccc1Cn1ccc(NC(=O)c2cc3nc(-c4ccco4)cc(C(F)(F)F)n3n2)n1	n	n	n	n	74	n
Cc1ccc(Nc2nc(N3CCOCC3)nc(N3CCOCC3)n2)cc1	n	n	n	n	n	n
C=CCNC(=O)C1CCCN(S(C)(=O)=O)C1 (configuration not stated)	n	n	n	14.2	n	n
N#Cc1nc(COc2ccccc2)oc1N1CCN(Cc2ccccc2)CC1	45.7	n	n	n	n	n
CN(c1ccccc1)c1nc(N2CCCC2)nc(-n2ccnc2)n1	52.9	n	n	n	n	n
COc1ccc(-c2ccc(SCC(=O)N3CCCC3)nn2)cc1OC	n	n	30.4	n	n	n
Cc1csc(N(C)C(=O)CSc2nnc(COc3cccc4ccccc34)o2)n1	n	n	n	n	n	n
O=C(CS(=O)(=O)Cc1ccccc1)N1CCN(c2cccc(C(F)(F)F)c2)CC1	n	n	n	n	n	n
SMILES	5-HT1A blocker	S1P3 agonist	HTR1E antagonist	5HT1E ag	5HT1a ag	S1P1 ag-PAM
CCOc1ccc2oc(-c3ccccc3)c(C(=O)N3CCN(CCO)CC3)c2c1	n	n	n	n	n	n
N#Cc1c(N)nc(SCC(=O)NCCc2ccccc2)c(C#N)c1-c1cccs1	x	n	n	n	n	n
N#Cc1c(N)n(CCOC(=O)c2cccc(Br)c2)c2nc3ccccc3nc12	x	n	n	n	31	n
CCOC(=O)c1[nH]c(C)c(C(=O)Nc2ccccc2C)c1C	n	n	n	n	n	n
O=C(O)c1cccnc1SCC(=O)N1CCCCCC1	n	n	n	n	n	n
Oc1c(CN2CCCCC2)cc(Br)c2cccnc12	47	n	41	n	n	n
O=C(Nc1ccccc1)Nc1ccccn1	n	n	n	n	n	x
Cc1ccc(C)n1NC(=O)c1ccc(Cl)cc1Cl	n	n	n	n	n	n
